Experimental data published in ChEMBL document CHEMBL3244063, “Pharmacology on rat ileum of certain 2-substituted 3-(dimethylamino)-5,6-dimethoxyindenes related to 5,6-(methylenedioxy)indene calcium antagonists” (1978).
Calls of active or inactive are those of the source. The rule behind the calls is not given here.

Assays:
[1] = organism: Rattus norvegicus; assay: Agonist activity at calcium channel in albino rat ileum assessed as induction of spasmogenic action by measuring contraction of ileum at 10^-4 M measured for 3 mins relative to acetylcholine; format: tissue-based
Summary of the method: (§1)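 Isolated rat ileum strips in an organ bath, with a separate strip for each compound and concentration. A control contraction to PGF2α (3 × 10⁻⁷ M bath) or acetylcholine (10⁻⁶ M bath) is recorded, and the bath is washed three times. Contraction during the 3-min test-compound incubation, before spasmogen is added, is expressed as percent of the control spasmogen response. Mean ± SEM of four experiments.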

[2] = organism: Rattus norvegicus; assay: Antagonist activity at calcium channel in albino rat ileum assessed as inhibition of acetylcholine-induced spasmogenic action by measuring contraction of ileum at 10^-4 acetylcholine induction (reference value: 80 +/- 5%); format: tissue-based; parameters: scale not given: the % may be the effect or the level left
[3] = organism: Rattus norvegicus; assay: Agonist activity at calcium channel in albino rat ileum assessed as induction of spasmogenic action by measuring contraction of ileum at 10^-3 M measured for 3 mins relative to PGF-2alpha; format: tissue-based; summary of the method: as §1
[4] = organism: Rattus norvegicus; assay: Antagonist activity at calcium channel in albino rat ileum assessed as inhibition of PGF-2alpha-induced spasmogenic action by measuring contraction of ileum at 10^-3 M preincubated for 3 mins followed by PGF-2alpha induction (reference value: 76 +/- 4%); format: tissue-based; parameters: scale not given: the % may be the effect or the level left
[5] = organism: Rattus norvegicus; assay: Antagonist activity at calcium channel in albino rat ileum assessed as inhibition of PGF-2alpha-induced spasmogenic action by measuring contraction of ileum at 10^-6 M preincubated for 3 mins followed by PGF-2alpha induction (reference value: 76 +/- 4%); format: tissue-based; parameters: scale not given: the % may be the effect or the level left
[6] = organism: Rattus norvegicus; assay: Antagonist activity at calcium channel in albino rat ileum assessed as inhibition of acetylcholine-induced spasmogenic action by measuring contraction of ileum at 10^-6 acetylcholine induction (reference value: 80 +/- 5%); format: tissue-based; parameters: scale not given: the % may be the effect or the level left
[7] = organism: Rattus norvegicus; assay: Antagonist activity at calcium channel in albino rat ileum assessed as inhibition of PGF-2alpha-induced spasmogenic action by measuring contraction of ileum at 10^-5 M preincubated for 3 mins followed by PGF-2alpha induction (reference value: 76 +/- 4%); format: tissue-based; parameters: scale not given: the % may be the effect or the level left
[8] = organism: Rattus norvegicus; assay: Agonist activity at calcium channel in albino rat ileum assessed as induction of spasmogenic action by measuring contraction of ileum at 10^-4 M measured for 3 mins relative to PGF-2alpha; format: tissue-based; summary of the method: as §1
[9] = organism: Rattus norvegicus; assay: Antagonist activity at calcium channel in albino rat ileum assessed as inhibition of PGF-2alpha-induced spasmogenic action by measuring contraction of ileum at 10^-4 M preincubated for 3 mins followed by PGF-2alpha induction (reference value: 76 +/- 4%); format: tissue-based; parameters: scale not given: the % may be the effect or the level left
[10] = organism: Rattus norvegicus; assay: Agonist activity at calcium channel in albino rat ileum assessed as induction of spasmogenic action by measuring contraction of ileum at 10^-6 to 10^-5 M measured for 3 mins; format: tissue-based; summary of the method: as §1
[11] = organism: Rattus norvegicus; assay: Agonist activity at calcium channel in albino rat ileum assessed as induction of spasmogenic action by measuring contraction of ileum at 10^-3 M measured for 3 mins relative to acetylcholine; format: tissue-based; summary of the method: as §1
[12] = organism: Rattus norvegicus; assay: Antagonist activity at calcium channel in albino rat ileum assessed as inhibition of acetylcholine-induced spasmogenic action by measuring contraction of ileum at 10^-5 acetylcholine induction (reference value: 80 +/- 5%); format: tissue-based; parameters: scale not given: the % may be the effect or the level left
[13] = organism: Rattus norvegicus; assay: Antagonist activity at calcium channel in albino rat ileum assessed as inhibition of acetylcholine-induced spasmogenic action by measuring contraction of ileum at 10^-3 acetylcholine induction (reference value: 80 +/- 5%); format: tissue-based; parameters: scale not given: the % may be the effect or the level left
[14] = test system: Heart; assay: Positive inotropic activity in perfused rabbit heart assessed as increase in force of contraction at 10^-6 M relative to control; format: functional, Oryctolagus cuniculus

Row | SMILES | Activity [1] [%] | Activity [2] [%] | Activity [3] [%] | Activity [4] [%] | Activity [5] [%] | Activity [6] [%] | Activity [7] [%] | Activity [8] [%] | Activity [9] [%] | Activity [10] | Activity [11] [%] | Activity [12] [%] | Activity [13] [%] | Activity [14] [%]
1 | COc1cc2c(cc1OC)C(N(C)C)C(C)=C2 (stereo not drawn) | 20.6 | 94.4 | 119 | 124 | 111 | 113 | 108 | 59.8 | 113 | inactive | 49.5 | 113 | 64 | –
2 | CCCC1=Cc2cc3c(cc2C1N(C)C)OCO3.Cl (stereo not drawn) | – | – | – | – | – | – | – | – | – | – | – | – | – | 36
3 | CCCCC1=Cc2cc(OC)c(OC)cc2C1N(C)C (stereo not drawn) | 25.3 | 78.6 | 58.1 | 65.2 | 101 | 104 | 91.1 | 37.1 | 60.5 | inactive | 46.7 | 108 | 64.3 | –
4 | CCC1=Cc2cc(OC)c(OC)cc2C1N(C)C (stereo not drawn) | 28.9 | 91.5 | 77.3 | 62 | 98.7 | 105 | 108 | 74.7 | 110 | inactive | 45.3 | 105 | 51.3 | –
5 | CCCC1=Cc2cc(OC)c(OC)cc2C1N(C)C (stereo not drawn) | 42.7 | 96.6 | 61.7 | 49.1 | 104 | 104 | 99.3 | 80.7 | 99.7 | inactive | 43.6 | 110 | 56.7 | –
